# Measured values: ChEMBL document CHEMBL2384924, “Antagonists for the orphan G-protein-coupled receptor GPR55 based on a coumarin scaffold” (J Med Chem, 2013)
# Active and inactive are the calls of the source.
# Target: T1, N-arachidonyl glycine receptor (Homo sapiens) (UniProt Q14330)
# T1 sequence (whole entry): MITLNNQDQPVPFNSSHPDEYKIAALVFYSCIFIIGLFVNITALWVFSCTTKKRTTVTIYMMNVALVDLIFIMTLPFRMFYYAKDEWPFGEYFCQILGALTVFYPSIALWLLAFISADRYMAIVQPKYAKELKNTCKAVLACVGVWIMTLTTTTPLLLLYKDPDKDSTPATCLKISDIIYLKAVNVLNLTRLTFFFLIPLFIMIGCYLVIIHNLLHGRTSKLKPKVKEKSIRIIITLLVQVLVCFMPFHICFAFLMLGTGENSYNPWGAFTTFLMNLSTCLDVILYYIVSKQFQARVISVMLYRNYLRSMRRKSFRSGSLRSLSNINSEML
# Experiment: Antagonist activity at human GPR18 transfected in CHO cells assessed as delta9-THC-induced beta-arrestin recruitment at 10 uM incubated 60 mins prior to delta9-THC addition by beta-arrestin translocation assay
# Assay type: cell-based
# Set-up: scale not given: the % may be the effect or the level left
# Conditions: not given
# In short: (§1)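 CHO cells stably expressing human GPR18 were seeded at 20,000 cells/well for 24 h at 37°C. Compound in PBS/10% DMSO/0.1% BSA was added 60 min before the GPR18 agonist 3 at 10 µM. The supplier's detection reagent was used, and luminescence was read after 60 min at RT. Screening was at 10 µM (% inhibition); IC50 from concentration-inhibition curves. Three independent experiments in duplicate.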
row,Compound,Activity
1,CCCCCc1cc(OC)c2cc(Cc3ccc(Cl)cc3)c(=O)oc2c1,50%
2,Cc1c(O)c(C)c2cc(Cc3ccc(F)cc3)c(=O)oc2c1C,47%
3,CCCCC1(c2cc(O)c3cc(Cc4ccccc4O)c(=O)oc3c2)CCCCC1,59%
4,COc1c(C)c(C)c2oc(=O)c(Cc3ccc(F)cc3)cc2c1C,32%
5,COc1ccccc1Cc1cc2c(C)c(OC)c(C)c(C)c2oc1=O,27%
6,CCCCC1(c2cc(O)c3cc(Cc4ccccc4O)c(=O)oc3c2)CCCC1,57%
7,CCCCCc1cc(OC)c2cc(Cc3ccccc3Cl)c(=O)oc2c1,25%
8,COc1ccccc1Cc1cc2c(C)ccc(C)c2oc1=O,0%
9,Cc1c(O)c(C)c2cc(Cc3ccccc3)c(=O)oc2c1C,16%
10,COc1c(C)c(C)c2oc(=O)c(Cc3ccccc3C)cc2c1C,33%
11,Cc1ccccc1Cc1cc2c(C)c(O)c(C)c(C)c2oc1=O,38%
12,COc1cccc(Cc2cc3c(OC)cc(Br)cc3oc2=O)c1,31%
13,CCCCCc1cc(OC)c2cc(Cc3ccccc3OC)c(=O)oc2c1,20%

# Target: T2, Cannabinoid receptor 1 (Homo sapiens, UniProt P21554)
# T2 sequence (P21554 whole entry): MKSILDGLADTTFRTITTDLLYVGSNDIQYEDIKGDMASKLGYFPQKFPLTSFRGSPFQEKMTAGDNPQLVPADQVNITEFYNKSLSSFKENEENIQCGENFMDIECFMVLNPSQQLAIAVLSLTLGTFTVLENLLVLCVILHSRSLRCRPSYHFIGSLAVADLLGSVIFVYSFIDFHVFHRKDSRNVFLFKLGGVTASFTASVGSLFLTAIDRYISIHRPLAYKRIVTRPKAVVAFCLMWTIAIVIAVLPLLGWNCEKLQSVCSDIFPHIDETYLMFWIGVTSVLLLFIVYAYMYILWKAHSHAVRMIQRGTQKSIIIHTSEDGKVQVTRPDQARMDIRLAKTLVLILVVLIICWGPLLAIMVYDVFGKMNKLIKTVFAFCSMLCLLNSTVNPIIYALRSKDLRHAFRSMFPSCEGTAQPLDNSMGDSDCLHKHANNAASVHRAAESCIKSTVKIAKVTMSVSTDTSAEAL
# Experiment: Agonist activity at human CB1 receptor expressed in CHOK1 cells assessed as […] of forskolin-stimulated cAMP level at 10 uM
# Assay type: functional, cell-based
# Conditions: CHO-K1
row,Compound,Activity
1,CCCCCCC(C)(C)c1cc(O)c2cc(Cc3ccccc3)c(=O)oc2c1,Active
2,CCCCCc1cc(OC)c2cc(Cc3ccccc3OC)c(=O)oc2c1,Active

# Target: T2, Cannabinoid receptor 1
# Experiment: Antagonist activity at human CB1 receptor expressed in CHOK1 cells assessed as inhibition of forskolin-stimulated cAMP level at 10 uM
# Assay type: functional, cell-based
# Conditions: CHO-K1
row,Compound,inhibition
1,CCCCCc1cc(OC)c2cc(Cc3ccc(Cl)cc3)c(=O)oc2c1,Active

# Target: T2, Cannabinoid receptor 1
# Experiment: Displacement of [3H]-CP55,940 from human CB1 receptor transfected in CHOK1 cells at 10 uM
# Assay type: cell-based
# Conditions: CHO-K1
# In short: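 Human CB1 from membrane preparations of stably transfected CHO cells, 25 µg protein per vial. Competition with [3H]CP55,940 at 0.1 nM final, with test compound at 10 µM, read as % inhibition of radioligand binding. Final DMSO 2.5%. Three independent experiments in duplicate.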
row,Compound,Activity
1,Cc1c(O)c(C)c2cc(Cc3ccc(F)cc3)c(=O)oc2c1C,34%
2,COc1c(C)c(C)c2oc(=O)c(Cc3ccc(F)cc3)cc2c1C,49%
3,COc1ccccc1Cc1cc2c(C)ccc(C)c2oc1=O,16%
4,Cc1c(O)c(C)c2cc(Cc3ccccc3)c(=O)oc2c1C,21%
5,Cc1ccccc1Cc1cc2c(C)c(O)c(C)c(C)c2oc1=O,45%
6,COc1cccc(Cc2cc3c(OC)cc(Br)cc3oc2=O)c1,38%

# Target: T3, G-protein coupled receptor 55 (Homo sapiens, UniProt Q9Y2T6)
# T3 sequence (Q9Y2T6 whole entry): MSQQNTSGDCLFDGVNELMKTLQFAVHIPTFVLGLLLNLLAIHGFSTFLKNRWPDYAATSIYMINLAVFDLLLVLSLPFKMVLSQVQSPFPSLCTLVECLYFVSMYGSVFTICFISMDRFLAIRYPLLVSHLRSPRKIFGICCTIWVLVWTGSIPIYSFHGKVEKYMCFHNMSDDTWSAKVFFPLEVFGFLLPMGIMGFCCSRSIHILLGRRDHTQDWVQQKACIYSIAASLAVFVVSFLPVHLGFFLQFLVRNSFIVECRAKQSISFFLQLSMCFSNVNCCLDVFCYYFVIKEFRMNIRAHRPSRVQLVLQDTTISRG
# Experiment: Agonist activity at human GPR55 transfected in CHO cells at 10 uM after 90 mins by beta-arrestin translocation assay
# Assay type: cell-based
# Conditions: not given
# In short: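 CHO cells stably expressing human GPR55 (β-galactosidase fragment complementation) were seeded at 20,000 cells/well in Opti-MEM with 2% FCS for 24 h at 37°C. Compound was diluted in PBS with 10% DMSO and 0.1% BSA, screened at 10 µM and incubated 90 min at 37°C. Galacton-Star/Emerald-II/lysis buffer (1:5:19) was added for 60 min at RT, then luminescence was read. Response is relative to 1 µM LPI (100%).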
row,Compound,Activity
1,CCCCCc1cc(OC)c2cc(Cc3ccc(Cl)cc3)c(=O)oc2c1,inactive
2,Cc1c(O)c(C)c2cc(Cc3ccc(F)cc3)c(=O)oc2c1C,inactive
3,CCCCC1(c2cc(O)c3cc(Cc4ccccc4O)c(=O)oc3c2)CCCCC1,inactive
4,COc1c(C)c(C)c2oc(=O)c(Cc3ccc(F)cc3)cc2c1C,inactive
5,COc1ccccc1Cc1cc2c(C)c(OC)c(C)c(C)c2oc1=O,inactive
6,CCCCC1(c2cc(O)c3cc(Cc4ccccc4O)c(=O)oc3c2)CCCC1,inactive
7,CCCCCc1cc(OC)c2cc(Cc3ccccc3Cl)c(=O)oc2c1,inactive
8,CCCCCCC(C)(C)c1cc(O)c2cc(Cc3ccccc3)c(=O)oc2c1,inactive
9,COc1ccccc1Cc1cc2c(C)ccc(C)c2oc1=O,inactive
10,CCCCCCC(C)(C)c1cc(O)c2cc(Cc3ccccc3O)c(=O)oc2c1,inactive
11,Cc1c(O)c(C)c2cc(Cc3ccccc3)c(=O)oc2c1C,inactive
12,COc1c(C)c(C)c2oc(=O)c(Cc3ccccc3C)cc2c1C,inactive
13,Cc1ccccc1Cc1cc2c(C)c(O)c(C)c(C)c2oc1=O,inactive
14,COc1cccc(Cc2cc3c(OC)cc(Br)cc3oc2=O)c1,inactive
15,CCCCCc1cc(OC)c2cc(Cc3ccccc3OC)c(=O)oc2c1,inactive

# Target: T4, Cannabinoid receptor 2 (Homo sapiens, UniProt P34972)
# T4 sequence (P34972 whole entry): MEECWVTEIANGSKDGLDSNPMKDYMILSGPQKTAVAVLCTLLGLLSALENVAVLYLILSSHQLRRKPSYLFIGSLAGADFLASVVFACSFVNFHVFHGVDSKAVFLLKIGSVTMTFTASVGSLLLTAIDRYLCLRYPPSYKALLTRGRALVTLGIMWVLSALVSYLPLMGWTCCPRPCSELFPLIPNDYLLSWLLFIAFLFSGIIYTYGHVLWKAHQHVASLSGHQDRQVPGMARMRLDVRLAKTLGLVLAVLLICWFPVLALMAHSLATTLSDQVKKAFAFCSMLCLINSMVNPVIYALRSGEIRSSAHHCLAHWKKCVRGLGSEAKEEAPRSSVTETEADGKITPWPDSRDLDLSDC
# Experiment: Displacement of [3H]-CP55,940 from human CB2 receptor transfected in CHOK1 cells
# Assay type: cell-based, CHO-K1
# Conditions: not given
# In short: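 CHO cells stably expressing human CB2 supplied the membranes, 1 µg protein per vial. Compounds were screened at 10 µM, and full competition curves were run where inhibition was about 50% or more. Three independent experiments in duplicate.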
row,Compound,Ki
1,CCCCCc1cc(OC)c2cc(Cc3ccc(Cl)cc3)c(=O)oc2c1,0.578 µM
2,Cc1c(O)c(C)c2cc(Cc3ccc(F)cc3)c(=O)oc2c1C,0.444 µM
3,COc1c(C)c(C)c2oc(=O)c(Cc3ccc(F)cc3)cc2c1C,1.48 µM
4,COc1ccccc1Cc1cc2c(C)c(OC)c(C)c(C)c2oc1=O,0.338 µM
5,COc1ccccc1Cc1cc2c(C)ccc(C)c2oc1=O,6.83 µM
6,Cc1c(O)c(C)c2cc(Cc3ccccc3)c(=O)oc2c1C,3.42 µM
7,COc1c(C)c(C)c2oc(=O)c(Cc3ccccc3C)cc2c1C,0.66 µM
8,Cc1ccccc1Cc1cc2c(C)c(O)c(C)c(C)c2oc1=O,1.56 µM

# Target: T2, Cannabinoid receptor 1
# Experiment: Displacement of [3H]-CP55,940 from human CB1 receptor transfected in CHOK1 cells
# Assay type: cell-based, CHO-K1
# Conditions: not given
row,Compound,Ki
1,CCCCCc1cc(OC)c2cc(Cc3ccc(Cl)cc3)c(=O)oc2c1,0.613 µM
2,Cc1c(O)c(C)c2cc(Cc3ccc(F)cc3)c(=O)oc2c1C,> 10 µM
3,COc1c(C)c(C)c2oc(=O)c(Cc3ccc(F)cc3)cc2c1C,10 µM
4,COc1ccccc1Cc1cc2c(C)c(OC)c(C)c(C)c2oc1=O,3.66 µM
5,COc1ccccc1Cc1cc2c(C)ccc(C)c2oc1=O,> 10 µM
6,Cc1c(O)c(C)c2cc(Cc3ccccc3)c(=O)oc2c1C,> 10 µM
7,COc1c(C)c(C)c2oc(=O)c(Cc3ccccc3C)cc2c1C,7.86 µM
8,Cc1ccccc1Cc1cc2c(C)c(O)c(C)c(C)c2oc1=O,≥ 10 µM

# Target: T4, Cannabinoid receptor 2
# Experiment: Agonist activity at human CB2 receptor expressed in CHOK1 cells assessed as […] of forskolin-stimulated cAMP level at 10 uM
# Assay type: functional, cell-based
# Conditions: CHO-K1
row,Compound,Activity
1,CCCCCc1cc(OC)c2cc(Cc3ccc(Cl)cc3)c(=O)oc2c1,Active
2,CCCCC1(c2cc(O)c3cc(Cc4ccccc4O)c(=O)oc3c2)CCCCC1,Active
3,CCCCC1(c2cc(O)c3cc(Cc4ccccc4O)c(=O)oc3c2)CCCC1,Active
4,CCCCCCC(C)(C)c1cc(O)c2cc(Cc3ccccc3)c(=O)oc2c1,Active
5,CCCCCCC(C)(C)c1cc(O)c2cc(Cc3ccccc3O)c(=O)oc2c1,Active
6,CCCCCc1cc(OC)c2cc(Cc3ccccc3OC)c(=O)oc2c1,Active

# Target: T3, G-protein coupled receptor 55
# Experiment: Antagonist activity at human GPR55 transfected in CHO cells assessed as inhibition of LPI-induced beta-arrestin recruitment incubated 60 mins prior to LPI addition by beta-arrestin translocation assay
# Assay type: cell-based
# Conditions: not given
# In short: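 CHO cells stably expressing human GPR55 were seeded at 20,000 cells/well for 24 h at 37°C. Compound in PBS/10% DMSO/0.1% BSA was added 60 min before 1 µM LPI. Galacton-Star/Emerald-II/lysis buffer (pH 8) was applied for 60 min at RT, with luminescence read-out. Screening was at 10 µM (% inhibition). IC50 was measured where inhibition exceeded 60%. Three independent experiments in duplicate.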
row,Compound,IC50
1,CCCCCc1cc(OC)c2cc(Cc3ccc(Cl)cc3)c(=O)oc2c1,3.29 µM
2,Cc1c(O)c(C)c2cc(Cc3ccc(F)cc3)c(=O)oc2c1C,10.3 µM
3,CCCCC1(c2cc(O)c3cc(Cc4ccccc4O)c(=O)oc3c2)CCCCC1,0.961 µM
4,COc1c(C)c(C)c2oc(=O)c(Cc3ccc(F)cc3)cc2c1C,13.5 µM
5,COc1ccccc1Cc1cc2c(C)c(OC)c(C)c(C)c2oc1=O,0.981 µM
6,CCCCC1(c2cc(O)c3cc(Cc4ccccc4O)c(=O)oc3c2)CCCC1,0.854 µM
7,CCCCCc1cc(OC)c2cc(Cc3ccccc3Cl)c(=O)oc2c1,9 µM
8,CCCCCCC(C)(C)c1cc(O)c2cc(Cc3ccccc3)c(=O)oc2c1,0.358 µM
9,COc1ccccc1Cc1cc2c(C)ccc(C)c2oc1=O,7.14 µM
10,CCCCCCC(C)(C)c1cc(O)c2cc(Cc3ccccc3O)c(=O)oc2c1,0.261 µM
11,Cc1c(O)c(C)c2cc(Cc3ccccc3)c(=O)oc2c1C,9.32 µM
12,COc1c(C)c(C)c2oc(=O)c(Cc3ccccc3C)cc2c1C,7.69 µM
13,Cc1ccccc1Cc1cc2c(C)c(O)c(C)c(C)c2oc1=O,5.16 µM
14,COc1cccc(Cc2cc3c(OC)cc(Br)cc3oc2=O)c1,3.99 µM
15,CCCCCc1cc(OC)c2cc(Cc3ccccc3OC)c(=O)oc2c1,6.35 µM

# Target: T5, N-arachidonyl glycine receptor (Homo sapiens, UniProt Q14330)
# T5 sequence (Q14330 whole entry): T1 sequence (whole entry)
# Experiment: Antagonist activity at human GPR18 transfected in CHO cells assessed as delta9-THC-induced beta-arrestin recruitment incubated 60 mins prior to delta9-THC addition by beta-arrestin translocation assay
# Assay type: cell-based
# Conditions: not given
# In short: as §1
row,Compound,IC50
1,CCCCCc1cc(OC)c2cc(Cc3ccc(Cl)cc3)c(=O)oc2c1,10 µM
2,Cc1c(O)c(C)c2cc(Cc3ccc(F)cc3)c(=O)oc2c1C,≥ 10 µM
3,CCCCC1(c2cc(O)c3cc(Cc4ccccc4O)c(=O)oc3c2)CCCCC1,≥ 10 µM
4,COc1c(C)c(C)c2oc(=O)c(Cc3ccc(F)cc3)cc2c1C,> 10 µM
5,COc1ccccc1Cc1cc2c(C)c(OC)c(C)c(C)c2oc1=O,> 10 µM
6,CCCCCc1cc(OC)c2cc(Cc3ccccc3Cl)c(=O)oc2c1,> 10 µM
7,CCCCCCC(C)(C)c1cc(O)c2cc(Cc3ccccc3)c(=O)oc2c1,8.1 µM
8,COc1ccccc1Cc1cc2c(C)ccc(C)c2oc1=O,> 10 µM
9,CCCCCCC(C)(C)c1ccc([C@@H]2C[C@H](O)CC[C@H]2CCCO)c(O)c1 [CP-55940],5.99 µM
10,CCCCCCC(C)(C)c1cc(O)c2cc(Cc3ccccc3O)c(=O)oc2c1,15.9 µM
11,Cc1c(O)c(C)c2cc(Cc3ccccc3)c(=O)oc2c1C,> 10 µM
12,COc1c(C)c(C)c2oc(=O)c(Cc3ccccc3C)cc2c1C,> 10 µM
13,Cc1ccccc1Cc1cc2c(C)c(O)c(C)c(C)c2oc1=O,> 10 µM
14,COc1cccc(Cc2cc3c(OC)cc(Br)cc3oc2=O)c1,> 10 µM
15,CCCCCc1cc(OC)c2cc(Cc3ccccc3OC)c(=O)oc2c1,> 10 µM
